Data set [1] has as its system Human immunodeficiency virus 1. Description: Antiviral activity against HIV1 HXB2 in HOS-CD4-CXCR4 cells by viral infectivity assay. The class given is functional, organism-based. As to conditions: Human immunodeficiency virus 1, HXB2. Put shortly:
(§1)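 Single-cycle pseudovirion entry assay. HXB2 pseudovirions were used on HOS-CD4-CXCR4 cells, and BaL or JRFL on HOS-CD4-CCR5 cells. 8 μg/ml DEAE-Dextran served as fusion enhancer, and medium was changed ≈24 h post-infection. DMSO-dissolved samples were run at 1% final DMSO against a 1% DMSO uninhibited control. IC50 comes from duplicate assays. Toxicity was checked microscopically and by luciferase with VSV-G pseudotyped virions, where a >10% loss meant toxicity.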

The nature of data set [2]: Binding affinity to HIV1 N-trimer gp41 mimic IZN36 by surface plasmon resonance analysis.
For data set [3], the system named is Human immunodeficiency virus 1. Kind of data set: Antiviral activity against HIV1 JRFL in HOS-CD4-CCR5 cells by viral infectivity assay. In kind it is functional, organism-based. As to conditions: Human immunodeficiency virus 1, JRFL. Put shortly:
as §1

Data set [4] has as its system Human immunodeficiency virus 1. Description: Antiviral activity against HIV1 BaL in HOS-CD4-CCR5 cells by viral infectivity assay. The class given is functional, organism-based. The note with it: Human immunodeficiency virus 1, BaL. In a few lines:
as §1

Another data set has as its system HOS. Kind of data set: Cytotoxicity in VSV-G pseudotyped virion infected human HOS-CD4-CXCR4 cells assessed as luciferase level at 100 uM after 24 hrs. In kind it is cell-based. In a few lines: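 Single-cycle infection in HOS-CD4 target cells with VSV-G-pseudotyped luciferase virions in the presence of peptide, using 8 μg/ml DEAE-Dextran as fusion enhancer. Media were changed about 24 h after infection. DMSO-dissolved samples were run at 1% final DMSO against a 1% DMSO uninhibited control. A luciferase drop of more than 10% counted as cytotoxicity, alongside microscopic inspection at about 24 h.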

In data set [5] the test system is Human immunodeficiency virus 1. Kind of data set: Antiviral activity against HIV1 JRFL in HOS-CD4-CCR5 cells at 100 uM by viral infectivity assay. The class given is functional, organism-based. In a few lines: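 JRFL pseudovirions were tested in single-cycle infection of HOS-CD4-CCR5 cells with 8 μg/ml DEAE-Dextran and a medium change ≈24 h post-infection. Inhibition was scored at 100 μM. DMSO-dissolved samples were at 1% final DMSO, normalized to a 1% DMSO control.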

Activity calls are given as the source filed them. The rule behind the calls is not given here.

Take `CC(C)C[C@@H](NC(=O)[C@@H](Cc1c[nH]c2ccccc12)NC(=O)[C@@H](CCC(N)=O)NC(=O)[C@@H](Cc1c[nH]c2ccccc12)NC(=O)[C@@H](CCC(=O)O)NC(=O)[C@@H](CCCCN)NC(=O)[C@@H](Cc1ccc(O)cc1)NC(=O)[C@@H](CC(=O)O)NC(=O)[C@@H](CS)NC(=O)[C@@H](C)NC(=O)CNC(=O)[C@H](N)CCCCN)C(=O)N[C@H](CS)C(=O)N[C@H](C)C(=O)N[C@H](C)C(=O)O`: the IC50 in data set [1] came out at 1700 nM; in data set [3], 110 µM. Besides, the affinity in data set [2], expressed as Kd, was 170 nM.
In the case of `CC(C)C[C@@H](NC(=O)[C@@H](Cc1c[nH]c2ccccc12)NC(=O)[C@@H](CCC(N)=O)NC(=O)[C@@H](Cc1c[nH]c2ccccc12)NC(=O)[C@@H](CCC(=O)O)NC(=O)[C@H]1CCCN1C(=O)[C@@H](Cc1ccc(O)cc1)NC(=O)[C@@H](CC(=O)O)NC(=O)[C@@H](CS)NC(=O)[C@@H](C)NC(=O)CNC(=O)[C@H](N)CCCCN)C(=O)N[C@H](CS)C(=O)N[C@H](C)C(=O)N[C@H](C)C(=O)O`, the values for the IC50 in data set [1], in data set [4] and in data set [3] were 620 nM, 2.2 µM and 24 µM, respectively. Moreover, binding in data set [2] was put at a Kd of 80 nM.
In data set [1], `CC(C)C[C@@H](NC(=O)[C@@H](Cc1c[nH]c2ccccc12)NC(=O)[C@@H](CCCNC(=N)N)NC(=O)[C@@H](Cc1c[nH]c2ccccc12)NC(=O)[C@@H](CCC(=O)O)NC(=O)[C@H]1CCCN1C(=O)[C@@H](Cc1ccc(O)cc1)NC(=O)[C@@H](CC(=O)O)NC(=O)[C@@H](CS)NC(=O)[C@@H](C)NC(=O)CNC(=O)[C@@H](CCCCN)NC(=O)[C@H](N)CCCCN)C(=O)N[C@H](CS)C(=O)N[C@H](C)C(=O)N[C@H](C)C(=O)O` registered a half-inhibitory concentration (IC50) of 2600 nM. For the same compound, the equilibrium dissociation constant (Kd) in data set [2] was 170 nM.
Regarding `CC(C)C[C@@H](NC(=O)[C@@H](CC(C)C)NC(=O)[C@@H](CCC(=O)O)NC(=O)[C@@H](CS)NC(=O)[C@@H](C)NC(=O)CNC(=O)[C@@H](CCCCN)NC(=O)[C@H](N)CCCCN)C(=O)NCC(=O)N[C@H](Cc1c[nH]c2ccccc12)C(=O)N[C@H](CCC(=O)O)C(=O)N[C@H](Cc1c[nH]c2ccccc12)C(=O)N[C@H](C)C(=O)N[C@H](Cc1c[nH]c2ccccc12)C(=O)N[C@H](CC(C)C)C(=O)N[C@H](CS)C(=O)N[C@H](C)C(=O)N[C@H](C)C(=O)O`, the values for the IC50 in data set [1], in data set [4] and in data set [3] were 9500 nM, 12 µM and over 25 µM, respectively. Further, the Activity entry with HOS is listed as “Toxic”. The same compound returned an equilibrium dissociation constant (Kd) in data set [2] of 7000 nM.
`CC(C)C[C@@H](NC(=O)[C@@H](Cc1c[nH]c2ccccc12)NC(=O)[C@@H](CCCNC(=N)N)NC(=O)[C@@H](Cc1c[nH]c2ccccc12)NC(=O)[C@@H](CCC(=O)O)NC(=O)[C@H]1CCCN1C(=O)[C@@H](CO)NC(=O)[C@@H](CCC(=O)O)NC(=O)[C@@H](CS)NC(=O)[C@@H](C)NC(=O)CNC(=O)[C@@H](CCCCN)NC(=O)[C@H](N)CCCCN)C(=O)N[C@H](CS)C(=O)N[C@H](C)C(=O)N[C@H](C)C(=O)O` came in with an IC50 in data set [1] of 2200 nM.
With `CC(C)C[C@@H](NC(=O)[C@@H](Cc1c[nH]c2ccccc12)NC(=O)[C@@H](CCCNC(=N)N)NC(=O)[C@@H](Cc1c[nH]c2ccccc12)NC(=O)[C@@H](CCC(=O)O)NC(=O)[C@H]1CCCN1C(=O)[C@@H](CO)NC(=O)[C@@H](CCC(=O)O)NC(=O)[C@H](CS)NC(=O)[C@@H](C)NC(=O)CNC(=O)[C@@H](CCCCN)NC(=O)[C@H](N)CCCCN)C(=O)N[C@@H](CS)C(=O)N[C@H](C)C(=O)N[C@H](C)C(=O)O`, the result in data set [5] was inactive.
Take `CC(C)C[C@@H](NC(=O)[C@@H](Cc1c[nH]c2ccccc12)NC(=O)[C@@H](CCCNC(=N)N)NC(=O)[C@@H](Cc1c[nH]c2ccccc12)NC(=O)[C@@H](CCC(=O)O)NC(=O)[C@H]1CCCN1C(=O)[C@@H](Cc1ccc(O)cc1)NC(=O)[C@@H](CC(=O)O)NC(=O)[C@@H](CS)NC(=O)[C@@H](C)NC(=O)CNC(=O)[C@H](N)CCCCN)C(=O)N[C@H](CS)C(=O)N[C@H](C)C(=O)N[C@H](C)C(=O)O`: the IC50 was 1300 nM in data set [1] and 66 µM in data set [3]. For the same compound, in data set [2], the Kd stood at 130 nM.

For the origin of these results see ChEMBL document CHEMBL1156527, “Potent D-peptide inhibitors of HIV-1 entry” (Proc Natl Acad Sci U S A, 2007).
